ChEMBL document CHEMBL1133174, “Disubstituted indazoles as potent antagonists of the integrin alpha(v)beta(3)” (J Med Chem, 2000)

Key:
Integrin alpha-V/beta-3 [1] = molecular target: T1, Integrin alpha-V/beta-3 (Homo sapiens, UniProt P05106+P06756); assay: Inhibitory activity against beta-3-transfected 293 cells using alpha-V beta-3 antagonism assay; assay type: functional, cell-based, HEK293
How it was run: (§1)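 Fibrinogen-coated plates were blocked with BSA in PBS. HEK293 cells expressing human β3 subunit were preincubated 15 min at 37 °C with or without compound, then allowed to adhere for 60 min. Nonadherent cells were washed off with PBS, adherent cells lysed, and β-galactosidase activity read. IC50 was derived from standard curves and reported ± SEM.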

Integrin alpha-V/beta-3 [2] = molecular target: T1, Integrin alpha-V/beta-3; assay: Inhibition of Vitronectin receptor (alpha V beta 3) binding; assay type: protein-complex assay
Integrin alpha-V/beta-3 [3] = molecular target: T1, Integrin alpha-V/beta-3; assay: Inhibitory activity against beta-3-transfected 293 cells using alphaV-beta3 antagonism assay; assay type: functional, cell-based, HEK293; how it was run: as §1
[4] = molecular target: Integrin alpha-IIb/beta-3 (Homo sapiens, UniProt P05106+P08514); assay: Inhibition of aggregation of human gel-purified platelets (GPIIbIIIa GPP); assay type: functional
How it was run: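 Human platelets from healthy-volunteer platelet-rich plasma were gel-purified on sepharose and used at 2×10^8 platelets/mL with 1 mM CaCl2 and 1 mg/mL fibrinogen. Aggregation was measured with or without compound at several concentrations and IC50 calculated. Values are single determinations.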

Integrin alpha-V/beta-3 [5] = molecular target: T1, Integrin alpha-V/beta-3; assay: Inhibition of adhesion of integrin beta-3-transfected HEK293 cells to fibrinogen; assay type: functional, cell-based; how it was run: as §1

T1 sequence (P05106 27-788 limits assumed): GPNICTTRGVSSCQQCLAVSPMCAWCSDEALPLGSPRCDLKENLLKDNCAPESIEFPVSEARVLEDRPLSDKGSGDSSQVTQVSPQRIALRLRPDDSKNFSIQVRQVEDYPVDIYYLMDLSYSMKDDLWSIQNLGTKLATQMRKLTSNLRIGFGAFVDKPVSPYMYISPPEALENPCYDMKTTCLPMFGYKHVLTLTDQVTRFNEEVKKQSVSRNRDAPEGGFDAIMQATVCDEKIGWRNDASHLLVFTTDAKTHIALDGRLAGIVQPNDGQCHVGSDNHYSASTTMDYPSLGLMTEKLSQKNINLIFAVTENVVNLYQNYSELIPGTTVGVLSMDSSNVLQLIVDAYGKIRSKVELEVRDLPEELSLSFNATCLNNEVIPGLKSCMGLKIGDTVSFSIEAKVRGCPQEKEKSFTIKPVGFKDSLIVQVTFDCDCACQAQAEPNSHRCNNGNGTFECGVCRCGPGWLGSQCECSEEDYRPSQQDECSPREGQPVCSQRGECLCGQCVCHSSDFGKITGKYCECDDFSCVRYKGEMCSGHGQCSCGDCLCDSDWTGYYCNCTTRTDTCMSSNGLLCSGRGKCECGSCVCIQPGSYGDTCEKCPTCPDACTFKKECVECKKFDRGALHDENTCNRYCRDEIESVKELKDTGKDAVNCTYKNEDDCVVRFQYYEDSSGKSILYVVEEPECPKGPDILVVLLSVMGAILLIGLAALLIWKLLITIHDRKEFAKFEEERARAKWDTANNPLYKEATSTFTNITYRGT
T1 sequence (P06756 31-889 limits assumed): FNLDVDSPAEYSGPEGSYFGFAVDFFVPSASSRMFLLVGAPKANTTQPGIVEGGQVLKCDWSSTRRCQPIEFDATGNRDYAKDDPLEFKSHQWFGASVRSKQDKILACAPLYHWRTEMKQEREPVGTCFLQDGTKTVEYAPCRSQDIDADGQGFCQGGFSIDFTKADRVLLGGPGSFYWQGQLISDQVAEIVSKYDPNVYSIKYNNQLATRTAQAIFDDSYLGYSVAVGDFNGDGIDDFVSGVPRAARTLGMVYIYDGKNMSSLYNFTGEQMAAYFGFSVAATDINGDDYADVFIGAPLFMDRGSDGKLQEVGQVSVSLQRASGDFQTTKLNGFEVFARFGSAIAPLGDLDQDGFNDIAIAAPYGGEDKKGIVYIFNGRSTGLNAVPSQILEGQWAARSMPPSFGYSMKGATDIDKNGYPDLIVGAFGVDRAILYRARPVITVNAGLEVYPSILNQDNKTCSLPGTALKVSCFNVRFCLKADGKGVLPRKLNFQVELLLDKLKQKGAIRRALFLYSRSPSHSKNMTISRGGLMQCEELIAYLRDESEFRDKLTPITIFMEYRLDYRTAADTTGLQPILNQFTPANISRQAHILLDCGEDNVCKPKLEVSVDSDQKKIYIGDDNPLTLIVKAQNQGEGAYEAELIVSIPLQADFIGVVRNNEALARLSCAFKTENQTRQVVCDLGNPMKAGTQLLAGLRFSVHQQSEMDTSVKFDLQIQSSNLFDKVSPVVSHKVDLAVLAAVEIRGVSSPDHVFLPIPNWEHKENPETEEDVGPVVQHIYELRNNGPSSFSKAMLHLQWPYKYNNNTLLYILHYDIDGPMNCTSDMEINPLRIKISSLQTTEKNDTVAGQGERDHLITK
T1 sequence (P06756 891-1048 limits assumed): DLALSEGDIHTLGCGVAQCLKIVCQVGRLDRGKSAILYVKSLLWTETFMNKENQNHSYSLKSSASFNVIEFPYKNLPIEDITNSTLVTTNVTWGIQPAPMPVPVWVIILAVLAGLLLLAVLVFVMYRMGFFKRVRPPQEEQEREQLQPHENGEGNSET
Sequence of Integrin alpha-IIb/beta-3 (P05106 27-788 limits assumed): as the sequence (P05106 27-788 limits assumed) above
Sequence of Integrin alpha-IIb/beta-3 (P08514 32-887 limits assumed): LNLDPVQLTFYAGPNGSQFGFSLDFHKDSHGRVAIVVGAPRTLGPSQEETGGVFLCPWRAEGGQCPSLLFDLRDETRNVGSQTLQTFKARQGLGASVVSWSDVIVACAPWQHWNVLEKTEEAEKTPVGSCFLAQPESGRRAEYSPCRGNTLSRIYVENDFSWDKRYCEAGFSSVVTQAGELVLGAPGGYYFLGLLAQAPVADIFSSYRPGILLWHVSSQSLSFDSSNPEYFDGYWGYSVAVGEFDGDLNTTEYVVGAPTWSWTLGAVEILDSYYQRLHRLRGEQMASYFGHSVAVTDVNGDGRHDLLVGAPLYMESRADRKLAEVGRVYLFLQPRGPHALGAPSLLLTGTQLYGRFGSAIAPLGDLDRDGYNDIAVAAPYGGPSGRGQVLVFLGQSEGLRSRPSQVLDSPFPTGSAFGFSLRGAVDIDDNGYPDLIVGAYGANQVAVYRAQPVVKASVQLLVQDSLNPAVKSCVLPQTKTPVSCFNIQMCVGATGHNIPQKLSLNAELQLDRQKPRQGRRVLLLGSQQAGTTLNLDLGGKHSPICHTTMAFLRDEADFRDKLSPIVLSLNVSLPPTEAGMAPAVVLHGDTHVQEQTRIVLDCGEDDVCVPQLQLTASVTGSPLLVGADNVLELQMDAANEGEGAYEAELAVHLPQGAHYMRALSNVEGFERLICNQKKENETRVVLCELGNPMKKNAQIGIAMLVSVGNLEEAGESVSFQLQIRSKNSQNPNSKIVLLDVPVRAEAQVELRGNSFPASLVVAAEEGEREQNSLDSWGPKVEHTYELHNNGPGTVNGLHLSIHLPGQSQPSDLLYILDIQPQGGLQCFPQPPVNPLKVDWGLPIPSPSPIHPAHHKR
Sequence of Integrin alpha-IIb/beta-3 (P08514 891-1039 limits assumed): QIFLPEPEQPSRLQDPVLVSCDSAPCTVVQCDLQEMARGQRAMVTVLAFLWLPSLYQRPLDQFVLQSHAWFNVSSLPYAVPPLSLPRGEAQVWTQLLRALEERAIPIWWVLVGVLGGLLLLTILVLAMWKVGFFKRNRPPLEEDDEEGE

Compound	IC50 (Integrin alpha-V/beta-3 [1]) [nM]	also measured
Cc1cc(C)c(NC(=O)[C@H](CC(=O)O)NC(=O)c2ccc3c(cnn3CCCNc3ccccn3)c2)c(C)c1	> 1000	–
O=C(NC[C@H](NS(=O)(=O)c1cccc2ccccc12)C(=O)O)c1ccc2c(cnn2CCCNc2ncc[nH]2)c1	13	–
Cc1cc(C)c(S(=O)(=O)N[C@@H](CNC(=O)c2cccc3c2cnn3CCCNc2ncc[nH]2)C(=O)O)c(C)c1	–	IC50 (Integrin alpha-V/beta-3 [2]): < 0.1 nM; IC50 (Integrin alpha-V/beta-3 [3]): 25 nM
O=C(NC[C@H](NS(=O)(=O)c1c(Cl)cccc1Cl)C(=O)O)c1ccc2c(cnn2CCCNc2ncc[nH]2)c1	8.5	–
CCCCS(=O)(=O)N[C@@H](CNC(=O)c1ccc2c(cnn2CCCNc2ccccn2)c1)C(=O)O	360	–
Cc1cc(C)c(S(=O)(=O)N[C@@H](CNC(=O)C2=NOC(CCCC(=O)Nc3ncc[nH]3)C2)C(=O)O)c(C)c1 (some centres undefined)	–	IC50 [4]: 61 µM
O=C(N[C@@H](CNC(=O)c1ccc2c(cnn2CCCNc2ncc[nH]2)c1)C(=O)O)OCc1ccccc1	74	–
Cc1cccc(C)c1S(=O)(=O)N[C@@H](CNC(=O)c1ccc2c(cnn2CCCNc2ncc[nH]2)c1)C(=O)O	10	–
CC(C)CCC(=O)N[C@@H](CNC(=O)c1ccc2c(cnn2CCCNc2ccccn2)c1)C(=O)O	> 1000	–
Cc1ccc(S(=O)(=O)N[C@@H](CNC(=O)c2ccc3c(cnn3CCCNc3ncc[nH]3)c2)C(=O)O)cc1	16	–
Cc1cc(C)c(S(=O)(=O)N[C@@H](CNC(=O)c2ccc3c(cnn3CCCNc3ncc[nH]3)c2)C(=O)O)c(C)c1	2.3	–
O=C(NC[C@H](NS(=O)(=O)Cc1ccccc1)C(=O)O)c1ccc2c(cnn2CCCNc2ccccn2)c1	> 1000	–
O=C(NC[C@H](NS(=O)(=O)c1ccc2ccccc2c1)C(=O)O)c1ccc2c(cnn2CCCNc2ncc[nH]2)c1	4.7	–
CC(=O)Nc1ccc(S(=O)(=O)N[C@@H](CNC(=O)c2ccc3c(cnn3CCCNc3ncc[nH]3)c2)C(=O)O)cc1	150	–
O=C(Nc1ccccc1)N[C@@H](CNC(=O)c1ccc2c(cnn2CCCNc2ccccn2)c1)C(=O)O	> 1000	–
O=C(CCc1ccccc1)N[C@@H](CNC(=O)c1ccc2c(cnn2CCCNc2ccccn2)c1)C(=O)O	> 1000	–
O=C(NC[C@H](NS(=O)(=O)c1ccc(C(F)(F)F)cc1)C(=O)O)c1ccc2c(cnn2CCCNc2ncc[nH]2)c1	52	–
Cc1cc(C)c(S(=O)(=O)N[C@@H](CNC(=O)c2ccc3c(cnn3CCCNC3=NCCN3)c2)C(=O)O)c(C)c1	–	IC50 (Integrin alpha-V/beta-3 [5]): 70 nM
Cc1cc(C)c(S(=O)(=O)N[C@@H](CNC(=O)c2ccc3c(cnn3CCC(=O)Nc3ncc[nH]3)c2)C(=O)O)c(C)c1	56	–
O=C(N[C@@H](CNC(=O)c1ccc2c(cnn2CCCCNC2=NCCN2)c1)C(=O)O)OCc1ccccc1	–	IC50 (Integrin alpha-V/beta-3 [2]): 250 nM; IC50 (Integrin alpha-V/beta-3 [3]): > 1000 nM
CC(C)CNS(=O)(=O)N[C@@H](CNC(=O)c1ccc2c(cnn2CCCNc2ccccn2)c1)C(=O)O	> 1000	–
O=C(NCc1ccccc1)N[C@@H](CNC(=O)c1ccc2c(cnn2CCCNc2ccccn2)c1)C(=O)O	> 1000	–
O=C(O)CCNC(=O)c1ccc2c(cnn2CCCNc2ncc[nH]2)c1	> 1000	–
O=C(N[C@@H](CNC(=O)c1ccc2nn(CCCNC3=NCCN3)cc2c1)C(=O)O)OCc1ccccc1	–	IC50 (Integrin alpha-V/beta-3 [2]): 55 nM; IC50 (Integrin alpha-V/beta-3 [3]): > 1000 nM
O=C(NC[C@H](NS(=O)(=O)NCc1ccccc1)C(=O)O)c1ccc2c(cnn2CCCNc2ccccn2)c1	600	–
Cc1cc(C)c(S(=O)(=O)N[C@@H](CN(C)C(=O)c2ccc3c(cnn3CCCNc3ccccn3)c2)C(=O)O)c(C)c1	> 1000	–

Compound	IC50 (Integrin alpha-V/beta-3 [1]) [nM]	also measured
O=C(N[C@H](CNC(=O)c1ccc2cn(CCCNC3=NCCN3)nc2c1)C(=O)O)OCc1ccccc1	–	IC50 (Integrin alpha-V/beta-3 [2]): 25 nM; IC50 (Integrin alpha-V/beta-3 [3]): > 1000 nM
Cc1cc(C)c(NS(=O)(=O)N[C@@H](CNC(=O)c2ccc3c(cnn3CCCNc3ccccn3)c2)C(=O)O)c(C)c1	360	–
O=C(O)C[C@H](NC(=O)c1ccc2c(cnn2CCCNc2ccccn2)c1)C(=O)NCCc1ccccc1	> 1000	–
O=C(NC[C@H](NS(=O)(=O)Nc1ccccc1)C(=O)O)c1ccc2c(cnn2CCCNc2ccccn2)c1	170	–
Cc1cc(C)c(S(=O)(=O)N[C@@H](CNC(=O)c2ccc3c(cnn3CCCNc3cc[nH]n3)c2)C(=O)O)c(C)c1	> 1000	–
O=C(O)CCNC(=O)c1ccc2c(cnn2CCCNc2ccccn2)c1	> 1000	–
Cc1cc(C)c(S(=O)(=O)N[C@@H](CNC(=O)c2ccc3c(cnn3CCCNC3=NCCCN3)c2)C(=O)O)c(C)c1	–	IC50 (Integrin alpha-V/beta-3 [5]): 28 nM
O=C(N[C@@H](CNC(=O)c1ccc2c(cnn2CCCNC2=NCCN2)c1)C(=O)O)OCc1ccccc1	–	IC50 (Integrin alpha-V/beta-3 [2]): 3.8 nM; IC50 (Integrin alpha-V/beta-3 [3]): 460 nM
O=C(NC[C@H](NS(=O)(=O)c1ccccc1)C(=O)O)c1ccc2c(cnn2CCCNc2ccccn2)c1	120	–
CC(C)(C)c1ccc(S(=O)(=O)N[C@@H](CNC(=O)c2ccc3c(cnn3CCCNc3ncc[nH]3)c2)C(=O)O)cc1	120	–
Cc1cc(C)c(S(=O)(=O)N[C@@H](CC(=O)Nc2ccc3c(cnn3CCCNc3ccccn3)c2)C(=O)O)c(C)c1	840	–
O=C(NC[C@H](NS(=O)(=O)c1ccc(Cl)c(Cl)c1)C(=O)O)c1ccc2c(cnn2CCCNc2ncc[nH]2)c1	10	–
O=C(NC[C@H](NS(=O)(=O)c1ccc(-c2ccccc2)cc1)C(=O)O)c1ccc2c(cnn2CCCNc2ncc[nH]2)c1	35	–
CC(C)COC(=O)N[C@@H](CNC(=O)c1ccc2c(cnn2CCCNc2ccccn2)c1)C(=O)O	240	–
Cc1cc(-c2ccccc2)cc(C)c1S(=O)(=O)N[C@@H](CNC(=O)c1ccc2c(cnn2CCCNc2ncc[nH]2)c1)C(=O)O	4.9	–
Cc1cc(C)c(S(=O)(=O)NCCNC(=O)c2ccc3c(cnn3CCCNc3ncc[nH]3)c2)c(C)c1	> 1000	–
O=C(N[C@@H](CNC(=O)c1ccc2c(cnn2CCCNc2ccccn2)c1)C(=O)O)OCc1ccccc1	300	–
O=C(N[C@@H](CNC(=O)c1cccc2c1cnn2CCCNC1=NCCN1)C(=O)O)OCc1ccccc1	–	IC50 (Integrin alpha-V/beta-3 [2]): 7.3 nM; IC50 (Integrin alpha-V/beta-3 [3]): > 1000 nM
O=C(NC[C@H](NS(=O)(=O)c1ccccc1)C(=O)O)c1ccc2c(cnn2CCCNc2ncc[nH]2)c1	44	–
O=C(NC[C@H](NS(=O)(=O)c1ccc(Cl)cc1)C(=O)O)c1ccc2c(cnn2CCCNc2ncc[nH]2)c1	10	–
Cc1cc(C)c(S(=O)(=O)N[C@@H](CNC(=O)c2ccc3c(cnn3CCCNc3ccccn3)c2)C(=O)O)c(C)c1	48	–
O=C(N[C@@H](CNC(=O)c1ccc2c(cnn2CCNC2=NCCN2)c1)C(=O)O)OCc1ccccc1	–	IC50 (Integrin alpha-V/beta-3 [2]): 51 nM; IC50 (Integrin alpha-V/beta-3 [3]): > 1000 nM
O=C(N[C@H](CNC(=O)c1ccc2cnn(CCCNC3=NCCN3)c2c1)C(=O)O)OCc1ccccc1	–	IC50 (Integrin alpha-V/beta-3 [2]): 1500 nM; IC50 (Integrin alpha-V/beta-3 [3]): > 1000 nM
COc1ccc(S(=O)(=O)N[C@@H](CNC(=O)c2ccc3c(cnn3CCCNc3ncc[nH]3)c2)C(=O)O)cc1	26	–
Cc1cc(C)c(S(=O)(=O)N[C@H](CNC(=O)c2ccc3c(cnn3CCCNc3ncc[nH]3)c2)C(=O)O)c(C)c1	290	–
